Test results taken from ChEMBL document CHEMBL3352136, “Vinylated linear P2 pyrimidinyloxyphenylglycine based inhibitors of the HCV NS3/4A protease and corresponding macrocycles” (Bioorg Med Chem, 2014).
≈ marks a conversion by molar mass, not a printed value.

Columns and labels:
[1] = biological target: Hepatitis C virus serine protease, NS3/NS4A (Hepatitis C virus, UniProt A3EZI9+D2K2A8); test: Inhibition of HCV genotype 1a NS3/4A protease using Ac-DED(Edans)EEAbu-psi[COO]ASK(Dabcyl)-NH2 as substrate by FRET assay; design: species or system Hepatitis C virus subtype 1a
Chain of Hepatitis C virus serine protease, NS3/NS4A (D2K2A8 whole entry): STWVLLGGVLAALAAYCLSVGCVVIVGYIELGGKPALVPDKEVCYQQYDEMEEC
Chain of Hepatitis C virus serine protease, NS3/NS4A (A3EZI9 whole entry): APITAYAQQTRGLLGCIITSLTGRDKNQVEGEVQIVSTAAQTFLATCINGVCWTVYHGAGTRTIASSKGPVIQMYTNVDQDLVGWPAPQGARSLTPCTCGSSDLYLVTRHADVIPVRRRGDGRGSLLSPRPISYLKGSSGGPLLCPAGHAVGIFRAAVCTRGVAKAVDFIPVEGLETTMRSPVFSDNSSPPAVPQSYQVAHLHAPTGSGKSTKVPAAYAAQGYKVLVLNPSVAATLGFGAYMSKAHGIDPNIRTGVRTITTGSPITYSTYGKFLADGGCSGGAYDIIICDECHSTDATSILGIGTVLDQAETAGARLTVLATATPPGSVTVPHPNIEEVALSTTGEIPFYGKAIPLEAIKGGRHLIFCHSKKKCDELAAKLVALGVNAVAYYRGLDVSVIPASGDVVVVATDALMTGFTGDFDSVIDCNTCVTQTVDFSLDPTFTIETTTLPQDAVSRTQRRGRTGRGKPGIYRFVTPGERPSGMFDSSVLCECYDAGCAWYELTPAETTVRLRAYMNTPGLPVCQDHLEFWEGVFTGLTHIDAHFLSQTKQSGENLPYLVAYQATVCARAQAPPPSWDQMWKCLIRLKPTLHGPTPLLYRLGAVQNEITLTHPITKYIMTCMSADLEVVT
How it was run: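 Full-length NS3/4A (protease–helicase/NTPase, genotype 1a) measured by FRET. Buffer: 50 mM HEPES pH 7.5, 10 mM DTT, 40% glycerol, 0.1% n-octyl-β-D-glucoside, 3.3% DMSO. Ki values derived.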

[2] = Intrinsic clearance in human liver microsomes preincubated for 5 mins by LC/MS/MS analysis; assay type: ADME; conditions: liver microsomes
How it was run: (§1)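 Compound at 1 µM preincubated 5 min at 37 °C with pooled human liver microsomes (0.5 mg/mL) in 0.1 M potassium phosphate pH 7.4. Reaction started with NADPH (1 mM final) and stopped at 0, 5, 15 and 40 min with ice-cold acetonitrile containing internal standard. LC/MS/MS read-out. ln(% remaining) regressed linearly on time; t1/2 and Clint derived assuming first-order kinetics. Dextromethorphan (3 µM) and midazolam (5 µM) served as CYP2D6/CYP3A4 controls.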

[3] = tested on: Hepatitis C virus; test: Antiviral activity against HCV genotype 1b infected in human Huh-7 cells by firefly luciferase assay; assay type: functional, cell-based, Hepacivirus hominis
How it was run: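 Huh-7 cells carrying a subgenomic HCV genotype 1b replicon with firefly luciferase reporter; EC50 derived from luciferase signal.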

[4] = Half life in human liver microsomes preincubated for 5 mins by LC/MS/MS analysis; assay type: ADME; conditions: liver microsomes; how it was run: as §1
[5] = Apparent permeability from apical to basolateral side in human Caco2 cells; assay type: ADME, cell-based; conditions: Caco-2
How it was run: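 Caco-2 monolayers on polycarbonate filter inserts, cells kept in 90% air/10% CO2. Compound diluted from 10 mM DMSO stock to 10 µM (final DMSO 0.1%) in FASSIF pH 7.4 on apical donor side. Receiver is HBSS pH 7.4 with 1% (w/v) BSA. Run at 37 °C with 500 rpm stirring. Receiver sampled at 15, 30 and 60 min, donor sampled at 60 min for mass balance. Membrane integrity checked afterwards, LC/MS/MS read-out, at least triplicates.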

[6] = Solubility of the compound in PBS after 2 hrs by LC-MS/MS analysis; assay type: physicochemical
How it was run: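 DMSO stock (10 mM) added to PBS to 1% final DMSO, rotated in glass vials 2 h at 37 °C. Centrifuged 10,000g for 30 min, then supernatant quantified by LC–MS/MS. Upper detection limit 100 µM.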

[7] = tested on: Hepatitis C virus; test: Antiviral activity against HCV genotype 1a; assay type: functional, Hepacivirus hominis; conditions: subtype 1a

## C=CCCCS(=O)(=O)NC(=O)[C@H](CCC)NC(=O)[C@@H](NC(=O)[C@@H](NC(=O)OC(C)(C)C)C(C)(C)C)c1ccc(Oc2cc(-c3ccccc3)nc3cc(OC)ccc23)c(C=C)c1
[1]
  Ki: 63 nM

## C=CCCCS(=O)(=O)NC(=O)[C@H](CCC)NC(=O)[C@@H]1C[C@@H](Oc2cc(-c3ccccc3)nc3cc(OC)ccc23)CN1C(=O)[C@@H](NC(=O)OC(C)(C)C)C(C)(C)C
[1]
  Ki: 300 nM

## COc1ccc2c(O[C@@H]3C[C@@H](C(=O)Nc4ccccc4C(=O)NS(=O)(=O)c4ccccc4)N(C(=O)[C@@H](NC(=O)OC(C)(C)C)C(C)(C)C)C3)cc(-c3ccccc3)nc2c1
[1]
  Ki: 830 nM

## COc1ccc2c(O[C@@H]3C[C@H]4C(=O)N[C@]5(C(=O)O)C[C@H]5/C=C\CCCCC[C@H](NC(=O)OC5CCCC5)C(=O)N4C3)cc(-c3csc(NC(C)C)n3)nc2c1
[1]
  Ki: 0.3 nM

## C=CCCCS(=O)(=O)NC(=O)c1ccccc1NC(=O)[C@@H](NC(=O)[C@@H](NC(=O)OC(C)(C)C)C(C)(C)C)c1ccc(Oc2cc(OC)nc(-c3ccccc3)n2)c(C=C)c1
[2]
  microsomal CLint: 17 µL/min/mg
[3]
  EC50: > 10000 nM
[4]
  half-life: 83 min
[5]
  Papp A→B: 1.7 ×10⁻⁶ cm/s
[6]
  solubility at 2 h: 66 µM (≈ 55.5 µg/mL)
[1]
  Ki: 26 nM

## C=CCCCS(=O)(=O)NC(=O)c1ccccc1NC(=O)[C@H](NC(=O)[C@@H](NC(=O)OC(C)(C)C)C(C)(C)C)c1ccc(Oc2cc(OC)nc(-c3ccccc3)n2)c(C=C)c1
[3]
  EC50: > 10000 nM
[1]
  Ki: 33 nM

## C=CCCCS(=O)(=O)NC(=O)c1ccccc1NC(=O)[C@@H](NC(=O)OC(C)(C)C)c1ccc(Oc2cc(OC)nc(-c3ccccc3)n2)c(C=C)c1
[5]
  Papp A→B: 1 ×10⁻⁶ cm/s
[6]
  solubility at 2 h: 101 µM (≈ 73.5 µg/mL)
[1]
  Ki: 190 nM

## CCC[C@H](NC(=O)C1[C@H]2CCC[C@H]2CN1C(=O)[C@@H](NC(=O)[C@@H](NC(=O)c1cnccn1)C1CCCCC1)C(C)(C)C)C(=O)C(=O)NC1CC1 (some centres not stated)
[7]
  EC50: 350 nM
[1]
  Ki: 40 nM

## COc1ccc2c(Oc3ccc([C@H](NC(=O)[C@@H](NC(=O)OC(C)(C)C)C(C)(C)C)C(=O)Nc4ccccc4C(=O)NS(=O)(=O)c4ccccc4)cc3)cc(-c3ccccc3)nc2c1
[1]
  Ki: 310 nM

## C=CCCCS(=O)(=O)NC(=O)c1ccccc1NC(=O)[C@@H](NC(=O)OC(C)(C)C)c1ccc(Oc2cc(C=C)nc(-c3ccccc3)n2)cc1
[1]
  Ki: 220 nM

## C=CCCCS(=O)(=O)NC(=O)c1ccccc1NC(=O)[C@@H](NC(=O)OC(C)(C)C)c1ccc(Oc2cc(OC)nc(-c3ccccc3)n2)cc1
[2]
  microsomal CLint: 86 µL/min/mg
[4]
  half-life: 16 min
[5]
  Papp A→B: 4 ×10⁻⁶ cm/s
[6]
  solubility at 2 h: 93 µM (≈ 65.3 µg/mL)
[1]
  Ki: 600 nM

## C=CCCS(=O)(=O)NC(=O)c1ccccc1NC(=O)[C@@H](NC(=O)OC(C)(C)C)c1ccc(Oc2cc(OC)nc(-c3ccccc3)n2)c(C=C)c1
[1]
  Ki: 370 nM

## C=CCCCS(=O)(=O)NC(=O)c1ccccc1NC(=O)[C@@H](NC(=O)[C@@H](NC(=O)OCCC=C)C(C)(C)C)c1ccc(Oc2cc(C=C)nc(-c3ccccc3)n2)cc1
[1]
  Ki: 110 nM

## C=CCCCCC[C@H](NC(=O)OC(C)(C)C)C(=O)N[C@H](C(=O)Nc1ccccc1C(=O)NS(=O)(=O)CCCC=C)c1ccc(Oc2cc(OC)nc(-c3ccccc3)n2)cc1
[2]
  microsomal CLint: 60 µL/min/mg
[4]
  half-life: 23 min
[5]
  Papp A→B: 0.22 ×10⁻⁶ cm/s
[6]
  solubility at 2 h: 91 µM (≈ 77.8 µg/mL)
[1]
  Ki: 230 nM

## C=CCCCS(=O)(=O)NC(=O)c1ccccc1NC(=O)[C@@H](NC(=O)[C@@H](NC(=O)OC(C)(C)C)C(C)(C)C)c1ccc(Oc2cc(OC)nc(-c3ccccc3)n2)cc1
[2]
  microsomal CLint: 64 µL/min/mg
[4]
  half-life: 22 min
[5]
  Papp A→B: 0.22 ×10⁻⁶ cm/s
[6]
  solubility at 2 h: 33 µM (≈ 26.9 µg/mL)
[1]
  Ki: 95 nM

## CCC[C@@H]1NC(=O)[C@@H](NC(=O)[C@@H](NC(=O)OC(C)(C)C)C(C)(C)C)c2ccc(cc2)Oc2cc(nc(-c3ccccc3)n2)/C=C/CCCS(=O)(=O)NC1=O
[1]
  Ki: 2400 nM
